Assay results reported in ChEMBL document CHEMBL3098111, “Discovery of 2,5-diarylnicotinamides as selective orexin-2 receptor antagonists (2-SORAs)” (Bioorg Med Chem Lett, 2013).
Active and inactive are the calls of the source. The calls are words filed in the database; no cut-off is given here.

How the values were obtained:
[1] = target: Substance-P receptor (Homo sapiens) (UniProt P25103); test: Inhibition of human NK1 receptor at 10 uM relative to control
[2] = target: Galanin receptor type 1 (Homo sapiens) (UniProt P47211); test: Inhibition of human GAL1 receptor at 10 uM relative to control
[3] = target: cGMP-dependent 3',5'-cyclic phosphodiesterase (Homo sapiens) (UniProt O00408); test: Inhibition of human PDE2 at 100 uM relative to control
[4] = test system: Rattus norvegicus; test: Antiinsomnic activity in rat EEG model assessed as increase in REM sleep time at 15 mg/kg, po; assay type: functional, organism-based; set-up: dose 15 mg/kg
Outline: (§1)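 Rats with EEG telemetry given 15 mg/kg orally during their active period, vehicle 20% Vitamin E TPGS in water. Sleep architecture (active wake, light sleep, delta and REM sleep) scored from EEG.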

[5] = target: Melanocortin receptor 3 (Homo sapiens) (UniProt P41968); test: Inhibition of human MC3 receptor at 10 uM relative to control
[6] = species on record: Rattus norvegicus; test: Inhibition of rat GABAB receptor at 10 uM relative to control
[7] = target: Cholecystokinin receptor type A (Homo sapiens) (UniProt P32238); test: Inhibition of human CCKA receptor at 10 uM relative to control
[8] = target: 5-hydroxytryptamine receptor 4 (Cavia porcellus) (UniProt O70528); test: Inhibition of guinea pig 5-HT4 receptor at 10 uM relative to control
[9] = target: Epidermal growth factor receptor (Homo sapiens) (UniProt P00533); test: Inhibition of human EGF receptor at 10 uM relative to control
[10] = species on record: Cavia porcellus; test: Inhibition of guinea pig adenosine transporter at 10 uM relative to control
[11] = target: Melanocortin receptor 5 (Homo sapiens) (UniProt P33032); test: Inhibition of human MC5 receptor at 10 uM relative to control
[12] = target: Prostaglandin D2 receptor (Homo sapiens) (UniProt Q13258); test: Inhibition of human prostanoid DP receptor at 10 uM relative to control
[13] = target: Oxytocin receptor (Homo sapiens) (UniProt P30559); test: Inhibition of human oxytocin receptor at 10 uM relative to control
[14] = target: Neuropeptide Y receptor type 1 (Homo sapiens) (UniProt P25929); test: Inhibition of human neuropeptide YY1 receptor at 10 uM relative to control
[15] = test system: Rattus norvegicus; test: Antiinsomnic activity in rat EEG model assessed as decrease in light sleep time at 15 mg/kg, po; assay type: functional, organism-based; set-up: dose 15 mg/kg; outline: as §1
[16] = target: Glutamate NMDA receptor (Rattus norvegicus) (UniProt P35439+Q00959+Q00960+Q00961+Q62645+Q8VHN2+Q9R1M7); test: Inhibition of rat NMDA receptor glycine binding site at 10 uM relative to control; assay type: protein-complex assay
[17] = species on record: Bos taurus; test: Inhibition of bovine PDE6 at 100 uM relative to control
[18] = target: Prostacyclin receptor (Homo sapiens) (UniProt P43119); test: Inhibition of human prostanoid IP receptor at 10 uM relative to control
[19] = species on record: Rattus norvegicus; test: Inhibition of rat glutamate receptor at 10 uM relative to control
[20] = target: Histamine H1 receptor (Homo sapiens) (UniProt P35367); test: Inhibition of human histamine H1 receptor at 10 uM relative to control
[21] = target: Nociceptin receptor (Homo sapiens) (UniProt P41146); test: Inhibition of human ORL1 receptor at 10 uM relative to control
[22] = target: Type-2 angiotensin II receptor (Homo sapiens) (UniProt P50052); test: Inhibition of human angiotensin AT2 receptor at 10 uM relative to control
[23] = target: D(4) dopamine receptor (Homo sapiens) (UniProt P21917); test: Inhibition of human dopamine D4.4 receptor at 10 uM relative to control
[24] = target: Macrophage metalloelastase (Homo sapiens) (UniProt P39900); test: Inhibition of human MMP-12 at 10 uM relative to control
[25] = target: Somatostatin receptor type 1 (Homo sapiens) (UniProt P30872); test: Inhibition of human SST1 receptor at 10 uM relative to control
[26] = species on record: Rattus norvegicus; test: Inhibition of rat GABAA chloride channel TBOB binding site at 10 uM relative to control
[27] = target: Thromboxane A2 receptor (Homo sapiens) (UniProt P21731); test: Inhibition of human thromboxane A2 receptor at 10 uM relative to control
[28] = species on record: Rattus norvegicus; test: Inhibition of rat GABAA central type receptor muscimol binding site at 10 uM relative to control
[29] = target: Tyrosine-protein phosphatase non-receptor type 1 (Homo sapiens) (UniProt P18031); test: Inhibition of human PTP1B at 10 uM relative to control
[30] = target: Peroxisome proliferator-activated receptor alpha (Homo sapiens) (UniProt Q07869); test: Inhibition of human PPARalpha at 10 uM relative to control
[31] = target: Pro-epidermal growth factor (Homo sapiens) (UniProt P01133); test: Inhibition of human EGF at 10 uM relative to control
[32] = target: 5-hydroxytryptamine receptor 6 (Homo sapiens) (UniProt P50406); test: Inhibition of human 5-HT6 receptor at 10 uM relative to control
[33] = target: Alpha-2B adrenergic receptor (Homo sapiens) (UniProt P18089); test: Inhibition of human alpha2B adrenergic receptor at 10 uM relative to control
[34] = species on record: Homo sapiens; test: Selectivity ratio of Ki for human orexin-1 receptor to Ki for human orexin-2 receptor
Outline: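 Radioligand binding: a high-affinity radioligand was bound to membranes from human cells overexpressing OX1R or OX2R, and inhibition of that binding was measured and expressed as Ki. The ratio is the OX1R Ki divided by the OX2R Ki.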

[35] = target: Cathepsin G (Homo sapiens) (UniProt P08311); test: Inhibition of human cathepsin G at 10 uM relative to control
[36] = target: Vasopressin V2 receptor (Homo sapiens) (UniProt P30518); test: Inhibition of human V2 receptor at 10 uM relative to control
[37] = target: 5-hydroxytryptamine receptor 1B (Rattus norvegicus) (UniProt P28564); test: Inhibition of rat 5-HT1B receptor at 10 nM relative to control
[38] = target: D(3) dopamine receptor (Homo sapiens, UniProt P35462); test: Inhibition of human dopamine D3 receptor at 1 uM relative to control
[39] = target: Calcitonin gene-related peptide type 1 receptor (Homo sapiens) (UniProt Q16602); test: Inhibition of human CGRP1 at 10 uM relative to control
[40] = target: Proto-oncogene tyrosine-protein kinase Src (Homo sapiens) (UniProt P12931); test: Inhibition of human SRC at 10 uM relative to control
[41] = species on record: Rattus norvegicus; test: Inhibition of rat bombesin receptor at 10 uM relative to control
[42] = target: Endothelin receptor type B (Homo sapiens) (UniProt P24530); test: Inhibition of human ETB receptor at 10 uM relative to control
[43] = target: Histamine H3 receptor (Homo sapiens) (UniProt Q9Y5N1); test: Inhibition of human histamine H3 receptor at 10 uM relative to control

Somatostatin receptor type 1 (Homo sapiens), sequence (P30872 whole entry): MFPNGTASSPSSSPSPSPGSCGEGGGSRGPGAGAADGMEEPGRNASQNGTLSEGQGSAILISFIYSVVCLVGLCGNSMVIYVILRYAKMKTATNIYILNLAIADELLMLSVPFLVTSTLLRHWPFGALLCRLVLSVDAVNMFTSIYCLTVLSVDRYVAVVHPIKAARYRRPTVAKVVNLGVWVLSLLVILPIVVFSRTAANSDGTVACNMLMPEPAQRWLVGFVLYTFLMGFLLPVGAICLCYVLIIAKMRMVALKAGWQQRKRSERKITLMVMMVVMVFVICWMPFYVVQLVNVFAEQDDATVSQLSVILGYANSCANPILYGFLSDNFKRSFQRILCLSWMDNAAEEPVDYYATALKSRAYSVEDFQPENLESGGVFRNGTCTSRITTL
Cathepsin G (Homo sapiens), sequence (P08311 whole entry): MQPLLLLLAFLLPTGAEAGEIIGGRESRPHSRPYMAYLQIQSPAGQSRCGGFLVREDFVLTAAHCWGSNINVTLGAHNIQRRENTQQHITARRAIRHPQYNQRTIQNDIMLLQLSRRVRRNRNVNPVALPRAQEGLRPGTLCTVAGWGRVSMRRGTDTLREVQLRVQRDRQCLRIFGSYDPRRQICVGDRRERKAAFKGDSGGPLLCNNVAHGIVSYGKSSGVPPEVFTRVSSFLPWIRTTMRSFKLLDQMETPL
Vasopressin V2 receptor (Homo sapiens), sequence (P30518 whole entry): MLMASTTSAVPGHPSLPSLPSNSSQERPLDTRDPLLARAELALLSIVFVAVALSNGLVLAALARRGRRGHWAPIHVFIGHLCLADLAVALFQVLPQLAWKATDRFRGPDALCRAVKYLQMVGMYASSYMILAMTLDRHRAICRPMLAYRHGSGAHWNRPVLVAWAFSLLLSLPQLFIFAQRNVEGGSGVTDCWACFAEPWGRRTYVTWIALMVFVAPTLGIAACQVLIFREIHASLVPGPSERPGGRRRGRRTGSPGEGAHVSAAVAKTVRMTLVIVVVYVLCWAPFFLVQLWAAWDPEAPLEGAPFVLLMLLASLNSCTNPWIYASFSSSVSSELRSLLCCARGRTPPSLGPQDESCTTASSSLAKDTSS
Oxytocin receptor (Homo sapiens), sequence (P30559 whole entry): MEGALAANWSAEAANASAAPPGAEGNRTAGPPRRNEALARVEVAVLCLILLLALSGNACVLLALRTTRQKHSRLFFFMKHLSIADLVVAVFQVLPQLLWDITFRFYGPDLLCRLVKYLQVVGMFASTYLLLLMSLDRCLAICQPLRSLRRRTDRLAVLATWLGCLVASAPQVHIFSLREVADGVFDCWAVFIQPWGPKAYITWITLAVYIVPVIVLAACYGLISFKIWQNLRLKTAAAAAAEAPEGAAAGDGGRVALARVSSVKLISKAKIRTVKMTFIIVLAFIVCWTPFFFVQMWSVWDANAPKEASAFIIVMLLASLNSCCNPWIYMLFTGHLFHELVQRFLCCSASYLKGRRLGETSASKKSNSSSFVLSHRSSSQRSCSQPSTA
Nociceptin receptor (Homo sapiens), sequence (P41146 whole entry): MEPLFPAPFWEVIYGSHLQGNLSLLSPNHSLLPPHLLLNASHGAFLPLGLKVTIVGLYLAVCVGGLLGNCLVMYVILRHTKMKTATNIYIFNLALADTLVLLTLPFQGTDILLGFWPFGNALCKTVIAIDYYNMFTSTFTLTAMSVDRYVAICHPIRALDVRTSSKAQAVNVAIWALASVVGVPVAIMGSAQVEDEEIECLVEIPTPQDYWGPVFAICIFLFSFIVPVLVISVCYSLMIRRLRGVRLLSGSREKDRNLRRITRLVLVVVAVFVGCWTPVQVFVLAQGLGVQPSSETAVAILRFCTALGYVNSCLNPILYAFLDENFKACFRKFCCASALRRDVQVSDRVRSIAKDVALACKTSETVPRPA
Pro-epidermal growth factor (Homo sapiens), sequence (P01133 whole entry): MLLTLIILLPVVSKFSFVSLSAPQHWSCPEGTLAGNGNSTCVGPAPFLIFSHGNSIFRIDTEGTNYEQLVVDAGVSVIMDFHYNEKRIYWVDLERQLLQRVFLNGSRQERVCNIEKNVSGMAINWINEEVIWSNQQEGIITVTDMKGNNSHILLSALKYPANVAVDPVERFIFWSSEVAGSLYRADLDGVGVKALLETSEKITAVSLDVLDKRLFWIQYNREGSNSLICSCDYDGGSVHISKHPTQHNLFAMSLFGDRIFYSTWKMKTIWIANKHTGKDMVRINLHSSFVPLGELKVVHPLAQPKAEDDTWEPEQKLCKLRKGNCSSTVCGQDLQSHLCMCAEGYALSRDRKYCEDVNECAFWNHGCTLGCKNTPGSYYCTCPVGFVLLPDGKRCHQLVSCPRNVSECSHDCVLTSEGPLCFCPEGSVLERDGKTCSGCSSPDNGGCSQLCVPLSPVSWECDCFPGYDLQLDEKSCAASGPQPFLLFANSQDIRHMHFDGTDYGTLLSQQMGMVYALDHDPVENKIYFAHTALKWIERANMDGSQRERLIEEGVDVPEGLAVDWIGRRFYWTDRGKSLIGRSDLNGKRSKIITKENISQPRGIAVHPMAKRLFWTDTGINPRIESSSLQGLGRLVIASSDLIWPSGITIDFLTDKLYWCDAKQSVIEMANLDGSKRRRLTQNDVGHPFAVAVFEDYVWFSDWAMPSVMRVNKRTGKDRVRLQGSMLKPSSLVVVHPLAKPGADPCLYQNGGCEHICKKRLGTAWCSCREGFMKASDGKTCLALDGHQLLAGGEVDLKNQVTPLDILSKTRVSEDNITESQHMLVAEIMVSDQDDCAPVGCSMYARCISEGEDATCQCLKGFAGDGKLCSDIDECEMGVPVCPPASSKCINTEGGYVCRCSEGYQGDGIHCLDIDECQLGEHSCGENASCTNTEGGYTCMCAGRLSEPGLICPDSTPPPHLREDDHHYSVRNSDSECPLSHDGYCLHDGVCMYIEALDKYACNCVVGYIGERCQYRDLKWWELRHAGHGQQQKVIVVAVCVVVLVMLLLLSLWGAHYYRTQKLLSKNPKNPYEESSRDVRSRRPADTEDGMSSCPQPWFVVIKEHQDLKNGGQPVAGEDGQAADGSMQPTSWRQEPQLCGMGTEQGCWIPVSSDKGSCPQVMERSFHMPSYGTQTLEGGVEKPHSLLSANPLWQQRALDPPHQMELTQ
Macrophage metalloelastase (Homo sapiens), sequence (P39900 106-470 limits assumed): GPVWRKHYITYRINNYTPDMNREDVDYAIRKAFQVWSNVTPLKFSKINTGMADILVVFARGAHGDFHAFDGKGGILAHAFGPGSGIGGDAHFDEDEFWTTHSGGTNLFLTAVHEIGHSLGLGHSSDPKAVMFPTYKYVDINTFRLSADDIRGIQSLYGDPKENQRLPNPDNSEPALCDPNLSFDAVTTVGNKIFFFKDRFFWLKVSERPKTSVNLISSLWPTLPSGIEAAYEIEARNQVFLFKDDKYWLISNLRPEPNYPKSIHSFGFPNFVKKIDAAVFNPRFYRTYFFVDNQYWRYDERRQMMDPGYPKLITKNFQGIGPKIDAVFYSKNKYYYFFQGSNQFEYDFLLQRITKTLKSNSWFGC
Epidermal growth factor receptor (Homo sapiens), sequence (P00533 whole entry): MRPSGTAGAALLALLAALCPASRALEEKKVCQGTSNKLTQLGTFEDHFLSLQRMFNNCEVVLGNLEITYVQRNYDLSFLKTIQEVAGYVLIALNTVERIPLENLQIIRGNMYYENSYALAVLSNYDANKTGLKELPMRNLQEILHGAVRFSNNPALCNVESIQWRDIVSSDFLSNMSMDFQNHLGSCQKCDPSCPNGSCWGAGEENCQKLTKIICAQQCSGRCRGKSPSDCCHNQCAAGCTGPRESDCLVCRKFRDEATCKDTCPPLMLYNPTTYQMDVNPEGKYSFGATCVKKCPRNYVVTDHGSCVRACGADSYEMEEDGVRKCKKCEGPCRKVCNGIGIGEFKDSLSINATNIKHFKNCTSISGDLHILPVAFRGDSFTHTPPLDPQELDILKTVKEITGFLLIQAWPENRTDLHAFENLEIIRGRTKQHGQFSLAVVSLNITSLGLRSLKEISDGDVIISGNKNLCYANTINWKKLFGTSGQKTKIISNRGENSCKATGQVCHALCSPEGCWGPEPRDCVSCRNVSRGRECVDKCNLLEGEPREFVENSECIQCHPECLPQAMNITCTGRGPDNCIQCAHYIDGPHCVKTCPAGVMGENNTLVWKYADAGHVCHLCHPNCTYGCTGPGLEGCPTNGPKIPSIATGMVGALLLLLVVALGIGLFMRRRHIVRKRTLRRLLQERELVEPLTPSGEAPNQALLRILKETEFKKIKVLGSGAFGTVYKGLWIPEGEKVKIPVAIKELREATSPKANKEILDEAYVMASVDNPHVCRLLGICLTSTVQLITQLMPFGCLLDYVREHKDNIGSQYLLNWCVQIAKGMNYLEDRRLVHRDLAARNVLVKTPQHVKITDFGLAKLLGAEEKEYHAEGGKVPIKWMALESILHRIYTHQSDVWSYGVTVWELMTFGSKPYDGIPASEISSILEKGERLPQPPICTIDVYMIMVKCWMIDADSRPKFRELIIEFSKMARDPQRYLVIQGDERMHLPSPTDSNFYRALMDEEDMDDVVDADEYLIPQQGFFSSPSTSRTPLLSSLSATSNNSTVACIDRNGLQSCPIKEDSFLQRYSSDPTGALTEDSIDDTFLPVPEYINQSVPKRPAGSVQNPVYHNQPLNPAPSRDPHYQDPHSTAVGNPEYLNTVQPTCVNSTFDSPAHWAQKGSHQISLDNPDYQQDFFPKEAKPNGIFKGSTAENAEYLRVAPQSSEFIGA
5-hydroxytryptamine receptor 1B (Rattus norvegicus), sequence (P28564 whole entry): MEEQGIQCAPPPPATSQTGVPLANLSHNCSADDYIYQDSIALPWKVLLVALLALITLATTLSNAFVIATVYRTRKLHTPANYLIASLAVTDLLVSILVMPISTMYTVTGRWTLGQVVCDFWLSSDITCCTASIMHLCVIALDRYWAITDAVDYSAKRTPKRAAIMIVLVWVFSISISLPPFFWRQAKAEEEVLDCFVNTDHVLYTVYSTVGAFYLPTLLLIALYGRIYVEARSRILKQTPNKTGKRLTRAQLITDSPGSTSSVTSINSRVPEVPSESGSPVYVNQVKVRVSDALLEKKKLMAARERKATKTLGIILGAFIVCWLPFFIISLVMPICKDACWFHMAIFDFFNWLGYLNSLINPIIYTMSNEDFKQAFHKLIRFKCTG

Q: Which results are given for `COc1ccc(CNC(=O)c2cc(-c3cc(Cl)cc(Cl)c3)cnc2-c2cccnc2)cc1OC`?
A: inhibition [1]: 26%; inhibition [2]: 3%; inhibition [3]: 4%; Activity [4]: Active; inhibition [5]: 2%; inhibition [6]: 0%; inhibition [7]: 9%; inhibition [8]: 22%; inhibition [9]: 10%; inhibition [10]: 69%; inhibition [11]: 9%; inhibition [12]: 16%; inhibition [13]: 14%; inhibition [14]: 23%; Activity [15]: Active; inhibition [16]: 9%; inhibition [17]: 16%; inhibition [18]: -2%; inhibition [19]: -6%; inhibition [20]: 10%; inhibition [21]: 9%; inhibition [22]: 18%; inhibition [23]: 3%; inhibition [24]: -6%; inhibition [25]: 14%; inhibition [26]: 8%; inhibition [27]: 17%; inhibition [28]: 9%; inhibition [29]: 1%; inhibition [30]: 5%; inhibition [31]: 7%; inhibition [32]: -8%; inhibition [33]: 34%; Ratio Ki [34]: 1350; inhibition [35]: -8%; inhibition [36]: 0%; inhibition [37]: -4%; inhibition [38]: 19%; inhibition [39]: -10%; inhibition [40]: -5%; inhibition [41]: 3%; inhibition [42]: 8%; inhibition [43]: -3%
